# Assay results reported in paper PMC5679172 (The Journal of Experimental Medicine, 2017).
# Tests used:
# Type in all cases: cell-based, mouse
# potassium efflux = assay: intracellular potassium detection in BMDMs; conditions: LPS-primed Nlrp3−/− BMDMs
# Procedure, shortened: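 BMDMs plated overnight and primed with LPS 50 ng/ml for 3 h, then given test compound for 30 min and nigericin for 30 min. […] Intracellular K+ quantified by ICP optical emission spectrometry with yttrium as internal standard.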
# chloride efflux = assay: intracellular chloride detection in BMDMs; conditions: LPS-primed Nlrp3−/− BMDMs
# Procedure, shortened: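 BMDMs plated overnight and primed with LPS 50 ng/ml for 3 h, then given test compound for 30 min and nigericin for 15 min. Cells lysed in water for 15 min at 37°C and spun at 10,000 g for 5 min. Supernatant mixed with MQAE and signal read on a plate reader. Residual extracellular chloride subtracted using a control.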
# LPS-induced priming = LPS-induced priming in BMDMs; conditions: for LPS-induced TNF-α production or pro–IL-1β expression: BMDMs treated with inhibitor before LPS stimulation
# AIM2 inflammasome = assay: cytosolic poly; conditions: LPS-primed BMDMs, cytosolic double-stranded DNA poly(dA:dT), IL-1β ELISA
# Procedure, shortened: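 BMDMs plated at 5 × 10^5/ml and primed next day with LPS 50 ng/ml for 3 h. Test compound added for 30 min, then poly(dA:dT) (0.5 µg/ml) delivered by lipofection for 4 h. Supernatant IL-1β measured by ELISA.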
# NLRC4 inflammasome = assay: Salmonella infection-induced NLRC4 inflammasome activation in BMDMs; conditions: LPS-primed BMDMs, IL-1β ELISA
# Procedure, shortened: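 BMDMs plated at 5 × 10^5/ml and primed next day with LPS 50 ng/ml for 3 h. Test compound added for 30 min, then cells infected with Salmonella typhimurium for 4 h. Supernatant IL-1β measured by ELISA.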
compound,measurement,setting,value
CC(C)(O)c1coc(S(=O)(=O)NC(=O)Nc2c3c(cc4c2CCC4)CCC3)c1 [MCC950],nigericin-induced potassium efflux (decrease of intracellular potassium),potassium efflux,could not
same,nigericin-induced chloride efflux (decrease of intracellular chloride),chloride efflux,could inhibit
same,LPS-induced priming effects,LPS-induced priming; BMDMs,no effect
Cc1ccc(S(=O)(=O)/C=C/C#N)cc1 [BAY 11-7082],LPS-induced TNF-α production or pro–IL-1β expression,LPS-induced priming,could suppress
Cc1cccc(Nc2ccccc2C(=O)O)c1C [mefenamic acid],LPS-induced TNF-α production or pro–IL-1β expression,LPS-induced priming,could suppress
O=C(/C=C/c1ccc(O)cc1)c1ccc(O)cc1O [isoliquiritigenin],LPS-induced TNF-α production or pro–IL-1β expression,LPS-induced priming,could suppress
"CC(O)CC(=O)O (stereo not drawn) [BHB, β-hydroxybutyrate]",nigericin-induced potassium efflux (decrease of intracellular potassium),potassium efflux,could suppress
same,LPS-induced TNF-α production or pro–IL-1β expression,LPS-induced priming,could suppress
C[S+]([O-])CCCCN=C=S (centres unmarked) [sulforaphane],AIM2 inflammasome activation,AIM2 inflammasome,could also inhibit
same,LPS-induced TNF-α production or pro–IL-1β expression,LPS-induced priming,could suppress
same,NLRC4 inflammasome activation,NLRC4 inflammasome,could also inhibit
C=C1C(=O)O[C@H]2[C@H]1CC/C(C)=C/CC[C@@]1(C)O[C@@H]21 [parthenolide],AIM2 inflammasome activation,AIM2 inflammasome,could also inhibit
same,LPS-induced TNF-α production or pro–IL-1β expression,LPS-induced priming,could suppress
same,NLRC4 inflammasome activation,NLRC4 inflammasome,could also inhibit
O=C(O)c1ccccc1Nc1cccc(C(F)(F)F)c1 [flufenamic acid],nigericin-induced potassium efflux (decrease of intracellular potassium),potassium efflux,could not
same,nigericin-induced chloride efflux (decrease of intracellular chloride),chloride efflux,blocked
same,LPS-induced TNF-α production or pro–IL-1β expression,LPS-induced priming,could suppress
